Measurements: ChEMBL document CHEMBL5620421, “2,6-Disubstituted 7-(naphthalen-2-ylmethyl)-7H-purines as a new class of potent antitubercular agents inhibiting DprE1” (Eur J Med Chem, 2023)
Values after ≈ are worked out from the molar mass of the structure shown. Active and inactive are the calls of the source. The calls are words filed in the database; no cut-off is given here.

Columns and labels:
[1] = system: Mycobacterium tuberculosis; experiment: Antimycobacterial activity against XDR clinical isolate Mycobacterium tuberculosis PRAHA 131 assessed as inhibition of mycobacterial growth measured after 14 to 21 days of incubation by Sulas semisynthetic medium based assay; type: functional; details: time 14-21 day
Method in brief: (§1)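 Clinical MDR/XDR M. tuberculosis isolates were tested by the Sula's semisynthetic medium micromethod. Compounds in DMSO at 1000 to 0.5 μmol/L, in twofold-type steps. Incubation at 37 °C, read at 14 and 21 days. MIC99 is the lowest concentration inhibiting >99% of growth. Drug resistance or susceptibility of each isolate is to amikacin, clofazimine, gentamicin, ofloxacin, streptomycin and the others listed.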

Mycobacterium kansasii [2] = experiment: Antitubercular activity against Mycobacterium kansasii CNCTC My 235/80 assessed as inhibition of bacterial growth measured after 21 days of incubation by Sulas semisynthetic medium based assay; type: functional; details: CNCTC My 235/80, 504 h, time 21 day
Method in brief: (§2)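 Micromethod in Sula's semisynthetic medium. MIC is the lowest concentration inhibiting >99% of the mycobacterial population. Isoniazid was the standard.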

Escherichia coli = experiment: Antibacterial activity against Escherichia coli A1235 assessed as inhibition of bacterial growth incubated for 24 to 48 hrs by microdilution broth method; type: functional, organism-based; details: time 24-48 hrs
Method in brief: (§3)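 Clinical isolates kept at –70 °C and subcultured twice on Mueller-Hinton agar, using the second subculture. Broth microdilution in Mueller-Hinton broth at pH 7.4 with two-fold serial compound dilutions and DMSO ≤1% final. Inoculum was 10 μL of a 1.5 × 10⁸ CFU/mL suspension. Incubated at 36 °C ± 1 °C and read at 24 h and 48 h. MIC taken as 95% growth inhibition.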

Klebsiella pneumoniae [3] = experiment: Antibacterial activity against ESBL positive Klebsiella pneumoniae C1914 assessed as inhibition of bacterial growth incubated for 24 to 48 hrs by microdilution broth method; type: functional, organism-based; details: time 24-48 hrs; method in brief: as §3
[4] = Selectivity index, ratio of IC50 for cytotoxicity against human HepG2 cells by MTT assay to MIC99 for antitubercular activity against Mycobacterium tuberculosis CNCTC My 331/88 (H37Rv) assessed as inhibition of bacterial growth measured after 14 days of incubation; type: functional; details: time 14 day
Method in brief: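 HepG2 cells, 15 × 10³/well, were attached overnight and exposed 24 h to serial dilutions (DMSO ≤1%). Read by MTT at 0.5 mg/mL for 1 h and 570 nm. IC50 from 4-parameter regression, three independent experiments in triplicate. SI is HepG2 IC50 divided by H37Rv MIC99.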

Pseudomonas aeruginosa [5] = experiment: Antibacterial activity against multidrug-resistant Pseudomonas aeruginosa A1245 assessed as inhibition of bacterial growth incubated for 24 to 48 hrs by microdilution broth method; type: functional, organism-based; details: time 24-48 hrs
Method in brief: (§4)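 Clinical isolates, stored at −70 °C, were passaged twice on Mueller-Hinton agar. Broth microdilution in Mueller-Hinton broth, pH 7.4, with twofold serial dilutions. DMSO was at most 1% final. Inoculum 1.5 × 10⁸ CFU/mL suspension. MIC is 95% growth inhibition, read after 24 and 48 h at 36 °C.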

Mycobacterium kansasii [6] = experiment: Antitubercular activity against Mycobacterium kansasii CNCTC My 235/80 assessed as inhibition of bacterial growth measured after 7 days of incubation by Sulas semisynthetic medium based assay; type: functional; details: CNCTC My 235/80, 168 h, time 7 day; method in brief: as §2
[7] = system: Mycobacterium tuberculosis; experiment: Antimycobacterial activity against XDR clinical isolate Mycobacterium tuberculosis 9449/2007 assessed as inhibition of mycobacterial growth measured after 14 to 21 days of incubation by Sulas semisynthetic medium based assay; type: functional; details: time 14-21 day; method in brief: as §1
Enterococcus faecium [8] = experiment: Antibacterial activity against vancomycin-resistant Enterococcus faecium assessed as inhibition of bacterial growth incubated for 24 to 48 hrs by microdilution broth method; type: functional, organism-based; details: time 24-48 hrs; method in brief: as §4
[9] = Half life in human liver microsomes at 3 uM incubated for 5 to 45 min in presence of NADPH by LC-MS analysis; type: ADME, Microsome; details: time 5-45 min
[10] = system: Mycobacterium tuberculosis; experiment: Antimycobacterial activity against XDR clinical isolate Mycobacterium tuberculosis 234/2005 assessed as inhibition of mycobacterial growth measured after 14 to 21 days of incubation by Sulas semisynthetic medium based assay; type: functional; details: time 14-21 day; method in brief: as §1
[11] = system: Mycobacterium tuberculosis; experiment: Antimycobacterial activity against MDR clinical isolate Mycobacterium tuberculosis PRAHA 1 assessed as inhibition of mycobacterial growth measured after 14 to 21 days of incubation by Sulas semisynthetic medium based assay; type: functional; details: time 14-21 day; method in brief: as §1
[12] = system: Mycobacterium tuberculosis; experiment: Antimycobacterial activity against XDR clinical isolate Mycobacterium tuberculosis PRAHA 4 assessed as inhibition of mycobacterial growth measured after 14 to 21 days of incubation by Sulas semisynthetic medium based assay; type: functional; details: time 14-21 day; method in brief: as §1
[13] = Stability in human plasma assessed as compound remaining at 1 uM incubated for 15 to 120 mins by LC-MS analysis; type: ADME, cell-free; details: time 15-120 min, read-out: Stability
Method in brief: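 Stopped with acetonitrile containing internal standard and centrifuged at 12,000 rpm for 5 min at 4 °C. Supernatant analysed by LC-MS in positive mode. % remaining taken from compound/IS peak-area ratios at 120 versus 0 min.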

[14] = system: Mycobacterium tuberculosis; experiment: Antimycobacterial activity against XDR clinical isolate Mycobacterium tuberculosis 7357/1998 assessed as inhibition of mycobacterial growth measured after 14 to 21 days of incubation by Sulas semisynthetic medium based assay; type: functional; details: time 14-21 day; method in brief: as §1
Klebsiella pneumoniae [15] = experiment: Antibacterial activity against ESBL positive Klebsiella pneumoniae C1914 assessed as inhibition of bacterial growth at 125 uM incubated for 24 to 48 hrs by microdilution broth method; type: functional, organism-based; details: time 24-48 hrs
HepG2 [16] = experiment: Cytotoxicity against human HepG2 cells assessed as cell viability at 50 uM incubated for 72 hrs by MTT spectrophotometric analysis relative to control; type: functional; details: read-out: Activity
Method in brief: (§5)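 HepG2 or rat H9c2 cells in DMEM with FBS, seeded at 10,000 cells/well. Treated 24 h later for 72 h, with 0.1% DMSO vehicle and 1% Triton X-100 as controls. MTT added (3 mg/mL solution) for 2 h at 37 °C, then cells lysed in isopropanol/0.1 M HCl/5% Triton X-100. Read at 570 nm minus 690 nm. Viability expressed as % of vehicle; IC50 derived where reached. At least four independent experiments.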

[17] = system: Staphylococcus epidermidis; experiment: Antibacterial activity against Staphylococcus epidermidis C1936 assessed as inhibition of bacterial growth at 125 uM incubated for 24 to 48 hrs by microdilution broth method; type: functional, organism-based; details: time 24-48 hrs
H9c2 = experiment: Cytotoxicity against rat H9c2 cells assessed as cell viability incubated for 72 hrs by MTT spectrophotometric analysis; type: functional, cell-based; details: H9c2, 72 h; method in brief: as §5
HepG2 [18] = experiment: Cytotoxicity against human HepG2 cells assessed as cell viability incubated for 72 hrs by MTT spectrophotometric analysis; type: functional, cell-based; details: HepG2, 72 h; method in brief: as §5
Klebsiella pneumoniae [19] = experiment: Antibacterial activity against ESBL negative Klebsiella pneumoniae C1950 assessed as inhibition of bacterial growth at 125 uM incubated for 24 to 48 hrs by microdilution broth method; type: functional, organism-based; details: time 24-48 hrs
Pseudomonas aeruginosa [20] = experiment: Antibacterial activity against multidrug-resistant Pseudomonas aeruginosa A1245 assessed as inhibition of bacterial growth at 125 uM incubated for 24 to 48 hrs by microdilution broth method; type: functional, organism-based; details: time 24-48 hrs
Staphylococcus aureus = experiment: Antibacterial activity against methicilin-resistant Staphylococcus aureus C1923 assessed as inhibition of bacterial growth at 125 uM incubated for 24 to 48 hrs by microdilution broth method; type: functional, organism-based; details: time 24-48 hrs
Enterococcus faecium [21] = experiment: Antibacterial activity against vancomycin-resistant Enterococcus faecium assessed as inhibition of bacterial growth at 125 uM incubated for 24 to 48 hrs by microdilution broth method; type: functional, organism-based; details: time 24-48 hrs

| Structure (SMILES) | MIC99 [1] | MIC99 (Mycobacterium kansasii [2]) | Activity (Escherichia coli) | Activity (Klebsiella pneumoniae [3]) | Selectivity Index [4] | Activity (Pseudomonas aeruginosa [5]) | MIC99 (Mycobacterium kansasii [6]) | MIC99 [7] | Activity (Enterococcus faecium [8]) | half-life at 3 µM [9] | MIC99 [10] | MIC99 [11] | MIC99 [12] | remaining at 1 µM [13] | MIC99 [14] | viability at 50 µM (HepG2 [16]) | IC50 (H9c2) | IC50 (HepG2 [18]) | further results |
| --- | --- | --- | --- | --- | --- | --- | --- | --- | --- | --- | --- | --- | --- | --- | --- | --- | --- | --- | --- |
| c1ccc2cc(Cn3cnc4nc(N5CCOCC5)nc(NC5CCC5)c43)ccc2c1 | 8 µM (≈ 3.32 µg/mL) | 8 µM (≈ 3.32 µg/mL) | inactive | inactive | 16.5 | inactive | 8 µM (≈ 3.32 µg/mL) | 8 µM (≈ 3.32 µg/mL) | Active | 37.9 min | 8 µM (≈ 3.32 µg/mL) | 4 µM (≈ 1.66 µg/mL) | 8 µM (≈ 3.32 µg/mL) | 97.5% | 8 µM (≈ 3.32 µg/mL) | – | – | – | – |
| c1ccc(CNc2nc(N3CCOCC3)nc3ncn(Cc4ccc5ccccc5c4)c23)cc1 | 4 µM (≈ 1.8 µg/mL) | 8 µM (≈ 3.6 µg/mL) | inactive | inactive | 16.9 | inactive | 4 µM (≈ 1.8 µg/mL) | 4 µM (≈ 1.8 µg/mL) | inactive | 19.3 min | 4 µM (≈ 1.8 µg/mL) | 4 µM (≈ 1.8 µg/mL) | 4 µM (≈ 1.8 µg/mL) | 99.2% | 4 µM (≈ 1.8 µg/mL) | – | – | – | – |
| Nc1nc(N2CCOCC2)nc2ncn(Cc3ccc4ccccc4c3)c12 | 4 µM (≈ 1.44 µg/mL) | 16 µM (≈ 5.77 µg/mL) | inactive | inactive | >125 | inactive | – | 4 µM (≈ 1.44 µg/mL) | inactive | 82.5 min | – | – | – | 103% | – | 77% | > 50 µM | > 50 µM | Activity (Klebsiella pneumoniae [15]): inactive; Activity [17]: inactive; Activity (Klebsiella pneumoniae [19]): inactive; Activity (Pseudomonas aeruginosa [20]): inactive; Activity (Staphylococcus aureus): inactive; Activity (Enterococcus faecium [21]): inactive |
| O=c1[nH]c(N2CCOCC2)nc2ncn(Cc3ccc4ccccc4c3)c12 | 32 µM (≈ 11.6 µg/mL) | 125 µM (≈ 45.2 µg/mL) | inactive | inactive | 31.25 | inactive | 32 µM (≈ 11.6 µg/mL) | 64 µM (≈ 23.1 µg/mL) | inactive | 110 min | 32 µM (≈ 11.6 µg/mL) | 32 µM (≈ 11.6 µg/mL) | 32 µM (≈ 11.6 µg/mL) | 96.6% | 64 µM (≈ 23.1 µg/mL) | 60.5% | > 50 µM | 59 µM | – |
| O=c1[nH]c(N2CCSCC2)nc2ncn(Cc3ccc4ccccc4c3)c12 | 16 µM (≈ 6.04 µg/mL) | 125 µM (≈ 47.2 µg/mL) | inactive | inactive | 16 | inactive | 32 µM (≈ 12.1 µg/mL) | 16 µM (≈ 6.04 µg/mL) | inactive | 10.9 min | 16 µM (≈ 6.04 µg/mL) | 16 µM (≈ 6.04 µg/mL) | 16 µM (≈ 6.04 µg/mL) | 98.2% | 16 µM (≈ 6.04 µg/mL) | 72.9% | > 50 µM | > 50 µM | – |
| O=c1[nH]c(N2CCCCC2)nc2ncn(Cc3ccc4ccccc4c3)c12 | 16 µM (≈ 5.75 µg/mL) | > 500 µM | inactive | inactive | 43.6 | inactive | > 500 µM | 16 µM (≈ 5.75 µg/mL) | inactive | 17.8 min | 16 µM (≈ 5.75 µg/mL) | 16 µM (≈ 5.75 µg/mL) | 16 µM (≈ 5.75 µg/mL) | 96.7% | 16 µM (≈ 5.75 µg/mL) | 42.2% | > 50 µM | 54.8 µM | – |
| COc1nc(N2CCOCC2)nc2ncn(Cc3ccc4ccccc4c3)c12 | 16 µM (≈ 6.01 µg/mL) | 64 µM (≈ 24 µg/mL) | inactive | inactive | 32 | inactive | 16 µM (≈ 6.01 µg/mL) | 16 µM (≈ 6.01 µg/mL) | inactive | – | 16 µM (≈ 6.01 µg/mL) | 16 µM (≈ 6.01 µg/mL) | 16 µM (≈ 6.01 µg/mL) | – | 16 µM (≈ 6.01 µg/mL) | 66.4% | > 50 µM | > 50 µM | – |
